ChEMBL document CHEMBL4004807 (J Med Chem, 2017)
Blank lines part the entries; values can stand above or below the molecule they belong to. Activity calls are given as the source filed them. The calls are words filed in the database; no cut-off is given here.

Experiments:
Plasma = test: Drug level in bile-duct cannulated rat plasma treated with 2-(((1r,4r)-4-(((4-chlorophenyl)(phenyl)carbamoyloxy)methyl)cyclohexyl)methoxy)acetic acid; assay type: ADME, cell-free
[1] = Volume of distribution at steady state in Sprague-Dawley rat at 2 mg/kg, iv or 10 mg/kg, po; assay type: ADME, organism-based; settings: in vivo
[2] = Selectivity ratio of EC50 for recombinant rat IP receptor expressed in CHO-K1 cells to EC50 for recombinant human IP receptor expressed in CHO-K1 cells; assay type: cell-based
Prostacyclin receptor [3] = target: T1, Prostacyclin receptor (Homo sapiens, UniProt P43119); test: Ratio of IC50 for IP receptor in human primary platelets to EC50 for recombinant human IP receptor expressed in CHO-K1 cells; assay type: cell-based
Rattus norvegicus [4] = test: AUC (0 to infinity) in Sprague-Dawley rat at 10 mg/kg, po; assay type: ADME, organism-based; set-up: dose 10 mg/kg, route oral, time infinity; settings: in vivo
Outline: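 Sprague-Dawley rats, single oral dose of 10.0 mg/kg; AUC0-inf from plasma concentrations.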

[5] = Total clearance in Sprague-Dawley rat plasma at 2 mg/kg, iv or 10 mg/kg, po; assay type: ADME, organism-based
Rattus norvegicus [6] = test: Inhibition of right ventricle hypertrophic response in Sprague-Dawley rat monocrotaline model of pulmonary arterial hypertension assessed as reduction of MCT-induced increase in ratio of right ventricular weight to left ventricle plus septum weight administered via oral gavage twice daily for 21 consecutive days starting 24 hrs after monocrotaline challenge; assay type: functional
Outline: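 Male rats given 60 mg/kg monocrotaline sc on day 1 (sham: saline) under 30 mg/kg ip pentobarbital; from next day for 20 days dosed by oral gavage twice daily at 10 or 30 mg/kg in 20% HPBCD in saline (vehicle control). Day 21: RV/(LV+S) weights; mPAP via catheter under 60 mg/kg pentobarbital (30 mg/kg group, n = 5); H&E lung sections, 5 animals/group.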

Prostacyclin receptor [7] = target: T1, Prostacyclin receptor; test: Agonist activity at IP receptor in PAH patient-derived primary pulmonary arterial smooth muscle cells assessed as induction of cAMP levels after 1 hr by HTRF method; assay type: functional
[8] = target: Prostaglandin E2 receptor EP2 subtype (Homo sapiens) (UniProt P43116); test: Agonist activity at recombinant human EP2 receptor expressed in CHO-K1 cells assessed as increase in intracellular cAMP level up to 10 uM after 1 hr incubation by HTRF method; assay type: functional, cell-based
[9] = target: Prostaglandin E2 receptor EP4 subtype (Homo sapiens) (UniProt P35408); test: Agonist activity at recombinant human EP4 receptor expressed in CHO-K1 cells assessed as increase in intracellular cAMP level up to 10 uM after 1 hr incubation by HTRF method; assay type: functional, cell-based
[10] = target: T2, Prostaglandin E2 receptor EP3 subtype (Homo sapiens, UniProt P43115); test: Agonist activity at recombinant human EP3v6 receptor expressed in melanophores assessed as induction of pigment redistribution up to 10 uM after 90 mins; settings: 1.5 h
T2 sequence (P43115 whole entry): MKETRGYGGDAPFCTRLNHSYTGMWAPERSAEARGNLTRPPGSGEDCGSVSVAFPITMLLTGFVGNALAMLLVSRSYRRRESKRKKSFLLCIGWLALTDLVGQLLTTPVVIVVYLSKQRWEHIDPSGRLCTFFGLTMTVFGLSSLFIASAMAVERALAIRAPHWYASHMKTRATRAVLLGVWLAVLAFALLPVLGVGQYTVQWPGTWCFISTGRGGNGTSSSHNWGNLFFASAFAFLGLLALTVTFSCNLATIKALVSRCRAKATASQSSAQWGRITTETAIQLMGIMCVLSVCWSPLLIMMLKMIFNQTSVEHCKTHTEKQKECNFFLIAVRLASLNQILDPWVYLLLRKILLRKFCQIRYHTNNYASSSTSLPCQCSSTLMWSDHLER
Outline: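 Melanophores electroporated with 20 μg human EP3v6 plasmid per 400 μL cells, grown 48 h at 27 °C. Assay buffer 0.7× PBS pH 7.3 with 20 nM melatonin to aggregate pigment, 90 min at room temperature, 650 nm baseline; compounds added (10-point, 5-fold dilutions, top 10 μM final), 90 min room temperature, absorbance reread.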

Prostacyclin receptor [11] = target: Prostacyclin receptor (Rattus norvegicus, UniProt P43253); test: Agonist activity at recombinant rat IP receptor expressed in CHO-K1 cells assessed as increase in intracellular cAMP level after 1 hr incubation by HTRF method; assay type: functional, cell-based
Outline: (§1)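 CHO-K1 clonal lines stably expressing IP at minimal levels; cells in PBS with 1 mM IBMX and 0.2% BSA, 200 000 cells/mL. 10-point, 5-fold DMSO serial dilution, top 10 μM; 1 h at room temperature, then HTRF cAMP-D2 and cryptate reagents in lysis buffer, 1 h, time-resolved fluorescence.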

Prostacyclin receptor [12] = target: T1, Prostacyclin receptor; test: Agonist activity at recombinant human IP receptor expressed in CHO-K1 cells assessed as increase in intracellular cAMP level after 1 hr incubation by HTRF method; assay type: functional, cell-based; outline: as §1
[13] = target: T3, Prostaglandin D2 receptor (Homo sapiens, UniProt Q13258); test: Agonist activity at recombinant human DP1 receptor expressed in CHO-K1 cells assessed as increase in intracellular cAMP level after 1 hr incubation by HTRF method; assay type: functional, cell-based
T3 sequence (Q13258 whole entry): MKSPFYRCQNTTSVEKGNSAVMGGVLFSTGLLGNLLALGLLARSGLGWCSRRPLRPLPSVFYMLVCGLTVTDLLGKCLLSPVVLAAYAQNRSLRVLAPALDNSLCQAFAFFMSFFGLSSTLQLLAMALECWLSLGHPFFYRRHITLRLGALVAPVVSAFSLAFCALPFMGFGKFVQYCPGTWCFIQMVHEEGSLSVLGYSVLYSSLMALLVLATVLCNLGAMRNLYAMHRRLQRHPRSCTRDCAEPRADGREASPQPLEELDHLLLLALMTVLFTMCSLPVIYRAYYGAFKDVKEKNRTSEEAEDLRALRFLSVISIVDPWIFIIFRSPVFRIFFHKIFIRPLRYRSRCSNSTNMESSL
Outline: (§2)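 CHO-K1 clonal line stably expressing DP1 at minimal level; HTRF cAMP assay, 1 h incubation at room temperature, time-resolved fluorescence read-out.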

Prostacyclin receptor [14] = target: T1, Prostacyclin receptor; test: Intrinsic activity at recombinant human IP receptor expressed in CHO-K1 cells assessed as increase in intracellular cAMP level at 10 uM after 1 hr incubation by HTRF method relative to iloprost; assay type: functional, cell-based
Outline: (§3)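 Stably transfected CHO-K1 clones with receptor expression kept minimal to avoid receptor reserve. Cells at 200 000/mL in PBS with 1 mM IBMX and 0.2% BSA. 10-point 5-fold dilution series, top 10 μM, tested in triplicate plates, 1 h at room temperature. HTRF cAMP read by time-resolved fluorescence.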

[15] = target: Prostacyclin receptor (Rattus norvegicus) (UniProt P43253); test: Intrinsic activity at recombinant rat IP receptor expressed in CHO-K1 cells assessed as increase in intracellular cAMP level at 10 uM after 1 hr incubation by HTRF method relative to iloprost; assay type: functional, cell-based; outline: as §3
[16] = target: T4, Prostaglandin D2 receptor (Homo sapiens) (UniProt Q13258); test: Intrinsic activity at recombinant human DP1 receptor expressed in CHO-K1 cells assessed as increase in intracellular cAMP level after 1 hr incubation by HTRF method relative to prostaglandin D2; assay type: functional, cell-based; outline: as §2
T4 sequence (whole entry): T3 sequence (Q13258 whole entry)

[17] = Half life in human microsomes; assay type: ADME, Microsome
[18] = Half life in rat microsomes; assay type: ADME, Microsome

T1 sequence (P43119 whole entry): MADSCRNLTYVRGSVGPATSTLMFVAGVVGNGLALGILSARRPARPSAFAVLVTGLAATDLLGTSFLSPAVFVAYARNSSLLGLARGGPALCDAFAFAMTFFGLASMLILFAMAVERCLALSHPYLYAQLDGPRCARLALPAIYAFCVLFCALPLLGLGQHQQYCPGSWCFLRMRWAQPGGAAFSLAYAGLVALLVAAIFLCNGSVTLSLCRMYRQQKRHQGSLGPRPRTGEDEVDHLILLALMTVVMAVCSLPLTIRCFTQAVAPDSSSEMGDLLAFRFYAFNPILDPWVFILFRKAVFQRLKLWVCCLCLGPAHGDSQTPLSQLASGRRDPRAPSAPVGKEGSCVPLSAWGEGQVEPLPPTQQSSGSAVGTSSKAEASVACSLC
Chain of Prostacyclin receptor (Rattus norvegicus, UniProt P43253) (P43253 whole entry): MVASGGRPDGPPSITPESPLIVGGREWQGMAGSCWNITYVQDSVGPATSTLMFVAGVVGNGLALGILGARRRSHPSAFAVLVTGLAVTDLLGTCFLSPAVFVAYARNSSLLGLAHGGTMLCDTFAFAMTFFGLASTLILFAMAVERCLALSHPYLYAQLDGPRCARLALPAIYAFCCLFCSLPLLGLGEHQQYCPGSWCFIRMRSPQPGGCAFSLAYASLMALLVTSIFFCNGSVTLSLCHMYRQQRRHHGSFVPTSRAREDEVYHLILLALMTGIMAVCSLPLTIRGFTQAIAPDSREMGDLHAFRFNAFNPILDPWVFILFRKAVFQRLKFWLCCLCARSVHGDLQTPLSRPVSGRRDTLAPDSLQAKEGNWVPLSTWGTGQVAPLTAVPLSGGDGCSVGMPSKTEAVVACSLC
Chain of Prostacyclin receptor (Rattus norvegicus) (P43253 whole entry): as above
Chain of Prostaglandin E2 receptor EP2 subtype (Homo sapiens) (P43116 whole entry): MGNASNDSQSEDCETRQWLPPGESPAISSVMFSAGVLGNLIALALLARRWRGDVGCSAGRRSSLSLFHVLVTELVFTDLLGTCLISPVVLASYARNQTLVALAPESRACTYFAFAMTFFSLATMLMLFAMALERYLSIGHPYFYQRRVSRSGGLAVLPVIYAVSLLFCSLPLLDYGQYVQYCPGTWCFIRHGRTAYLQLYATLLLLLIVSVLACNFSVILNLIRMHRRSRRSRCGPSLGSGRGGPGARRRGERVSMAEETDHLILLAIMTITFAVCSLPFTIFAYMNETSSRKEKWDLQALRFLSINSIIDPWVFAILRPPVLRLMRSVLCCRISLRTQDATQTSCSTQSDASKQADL
Chain of Prostaglandin E2 receptor EP4 subtype (Homo sapiens) (P35408 whole entry): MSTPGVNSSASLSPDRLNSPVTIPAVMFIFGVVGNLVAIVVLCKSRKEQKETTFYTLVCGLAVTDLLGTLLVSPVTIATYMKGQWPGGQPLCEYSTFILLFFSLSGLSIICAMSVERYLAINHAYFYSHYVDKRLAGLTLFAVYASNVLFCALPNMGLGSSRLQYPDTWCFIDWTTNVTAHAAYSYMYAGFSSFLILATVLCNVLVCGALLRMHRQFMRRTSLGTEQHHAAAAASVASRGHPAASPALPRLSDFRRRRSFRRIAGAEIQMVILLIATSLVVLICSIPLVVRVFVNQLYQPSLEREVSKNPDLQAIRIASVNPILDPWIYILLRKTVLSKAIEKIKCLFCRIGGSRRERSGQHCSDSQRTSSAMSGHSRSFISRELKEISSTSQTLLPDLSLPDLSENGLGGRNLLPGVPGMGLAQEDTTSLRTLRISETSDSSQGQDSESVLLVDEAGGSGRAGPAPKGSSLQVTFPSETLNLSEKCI

- Drug metabolism (Plasma): Metabolite_Detected
SMILES: O=C(O)COC[C@H]1CC[C@H](COC(=O)N(c2ccc(O)cc2)c2ccc(Cl)cc2)CC1

- Vd [1]: 0.71 L/kg
- Ratio IC50/EC50 (Prostacyclin receptor [3]): 2 to 10
- AUC (Rattus norvegicus [4]): 3400 ng·h/mL
- clearance [5]: 56.7 mL/min/kg
SMILES: COc1ccc(N(C(=O)OC[C@H]2CC[C@H](COCC(=O)O)CC2)c2ccccc2)cc1
- Ratio EC50 [2]: 10 to 30

- Ratio IC50/EC50 (Prostacyclin receptor [3]): 2 to 10
SMILES: O=C(O)COC[C@H]1CC[C@H](COC(=O)N(c2ccc(F)cc2)c2ccc(F)cc2)CC1
- Ratio EC50 [2]: 10 to 30

- Activity (Prostacyclin receptor [7]): Active
- Activity [8]: inactive
- Vd [1]: 2.74 L/kg
- Ratio IC50/EC50 (Prostacyclin receptor [3]): 2 to 10
- AUC (Rattus norvegicus [4]): 7900 ng·h/mL
- Activity [9]: inactive
- clearance [5]: 20 mL/min/kg
- Activity [10]: Active
SMILES: O=C(O)COC[C@H]1CC[C@H](COC(=O)N(c2ccccc2)c2cccc(F)c2)CC1
- inhibition (Rattus norvegicus [6]): Dose-dependent effect
- Ratio EC50 [2]: 10 to 30

- Vd [1]: 6.3 L/kg
- Ratio IC50/EC50 (Prostacyclin receptor [3]): 2 to 10
- AUC (Rattus norvegicus [4]): 1900 ng·h/mL
SMILES: COc1cccc(N(C(=O)OC[C@H]2CC[C@H](COCC(=O)O)CC2)c2ccccc2)c1
- Ratio EC50 [2]: 10 to 30

- Ratio IC50/EC50 (Prostacyclin receptor [3]): 2 to 10
SMILES: O=C(O)COC[C@H]1CC[C@H](COC(=O)N(c2ccc(Cl)cc2)c2cccc(F)c2)CC1
- Ratio EC50 [2]: 10 to 30

- EC50 (Prostacyclin receptor [11]): 0.2 µM
- EC50 (Prostacyclin receptor [12]): 0.006 µM
- EC50 [13]: 0.1 µM
- Ratio IC50/EC50 (Prostacyclin receptor [3]): 2 to 10
SMILES: CC(C)N(CCCCOCC(=O)NS(C)(=O)=O)c1cnc(-c2ccccc2)c(-c2ccccc2)n1 [SELEXIPAG]
- Ratio EC50 [2]: 10 to 30

- Ratio IC50/EC50 (Prostacyclin receptor [3]): 2 to 10
SMILES: O=C(O)COC[C@H]1CC[C@@H](COC(=O)N(c2ccccc2)c2ccccc2)CC1
- Ratio EC50 [2]: 10 to 30

- Activity (Prostacyclin receptor [7]): Active
SMILES: CC(C)N(CCCCOCC(=O)O)c1cnc(-c2ccccc2)c(-c2ccccc2)n1

- Ratio IC50/EC50 (Prostacyclin receptor [3]): 2 to 10
SMILES: O=C(O)COC[C@H]1CC[C@H](COC(=O)N(c2ccc(F)cc2)c2cccc(F)c2)CC1
- Ratio EC50 [2]: 10 to 30

- Intrinsic activity (Prostacyclin receptor [14]): 80%
- Intrinsic activity [15]: 88%
- Intrinsic activity [16]: 30%
- half-life [17]: > 1 h
- half-life [18]: > 1 h
SMILES: O=C(O)COC[C@H]1CC[C@@H](COC(=O)N(c2ccccc2)c2cccc(Cl)c2)CC1

- Ratio IC50/EC50 (Prostacyclin receptor [3]): 2 to 10
SMILES: O=C(O)COC[C@H]1CC[C@@H](COC(=O)N(c2ccccc2)c2cccc(F)c2)CC1
- Ratio EC50 [2]: 10 to 30
